Results: ChEMBL document CHEMBL3351951, “2-Octadecynoic acid as a dual life stage inhibitor of Plasmodium infections and plasmodial FAS-II enzymes” (Bioorg Med Chem Lett, 2014)
In brackets after ≈: the same amount, converted by molar mass. Activity calls are given as the source filed them. The rule behind the calls is not given here.

Legend:
[1] = species on record: Danio rerio; assay: Hepatotoxicity in zebrafish larvae at 300 uM measured during 3 to 6 days of post-fertilization; assay type: organism-based; conditions: in vivo
How it was run: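 Larvae with DsRed-fluorescent livers were exposed from 3 to 6 dpf; vehicle was 1% DMSO. At 6 dpf, livers were photographed under a stereomicroscope and scored as normal, reduced fluorescence, reduced size, enlarged or absent. Paracetamol 300 μM served as the positive control.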

[2] = system: L6; assay: Cytotoxicity against rat L6 cells; assay type: cell-based
[3] = system: Plasmodium berghei; assay: Antimalarial activity against liver stage of Plasmodium berghei infected in human Huh7 cells assessed as reduction in parasite load treated after 2 hrs of infection for 46 hrs by luciferase assay; assay type: functional, organism-based; conditions: Huh-7, Liver
How it was run: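 Huh7 hepatoma cells infected with luciferase-expressing P. berghei sporozoites. Parasite load measured by luciferase signal at 44 hpi (48 hpi in the figure legend) and expressed as percent of control. IC50 is the average of at least two independent assays run in duplicate.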

[4] = Inhibition of Plasmodium falciparum FabI
How it was run: (§1)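 Recombinant P. falciparum FAS-II enzymes (FabI, FabZ, FabG) were assayed for inhibition. IC50 values (μg/ml) are the average of at least two independent assays run in duplicate.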

[5] = Inhibition of Plasmodium falciparum FabZ; how it was run: as §1
[6] = Inhibition of Plasmodium falciparum FabG; how it was run: as §1
[7] = species on record: Danio rerio; assay: Hepatotoxicity in zebrafish larvae during 3 to 6 days of post-fertilization; assay type: organism-based; conditions: in vivo
How it was run: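 Larvae with DsRed-fluorescent livers are exposed from 3 dpf for 3 days, at a range of concentrations up to each compound's maximum tolerated concentration. Vehicle is 1% DMSO, and paracetamol 300 μM is the positive control. At 6 dpf, livers are imaged and scored as normal, reduced fluorescence, reduced size, enlarged or absent.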

[8] = Cytotoxicity against human HuH7 cells assessed as cell viability by Alamar Blue assay; assay type: cell-based; conditions: huh-7
How it was run: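 Host-cell viability was measured in the same P. berghei-infected Huh7 wells. Cells were treated from 2 hpi, and Alamar Blue fluorescence was read at the time of infection analysis (48 hpi). Cell confluency is reported in arbitrary units.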

[9] = system: Plasmodium berghei; assay: Antimalarial activity against liver stage of GFP-expressing Plasmodium berghei infected in human Huh7 cells assessed as reduction in parasite load treated after 2 hrs of infection for 46 hrs by confocal microscopy; assay type: functional, organism-based; conditions: Huh-7
How it was run: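 Huh7 hepatoma cells infected with GFP-expressing P. berghei sporozoites. Treated at 2 hpi for 46 h at single fixed concentrations; vehicle DMSO 0.4%. Cells fixed in 4% PFA. Exo-erythrocytic forms immunolabelled with anti-PbHsp70 and an Alexa-488 secondary antibody; nuclei stained with Hoechst. Imaged by confocal microscopy.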

[10] = system: Plasmodium falciparum; assay: Antimalarial activity against blood stage of multidrug-resistant Plasmodium falciparum K1 after 72 hrs by [3H]hypoxanthine incorporation assay; assay type: functional, organism-based
How it was run: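 Blood-stage P. falciparum K1 growth is measured by 3H-hypoxanthine incorporation. IC50 is given in μg/ml as the mean of at least two independent assays, each run in duplicate.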

[11] = Critical micelle concentration of the compound in 1X phosphate-buffered saline containing rhodamine 6G at 2.5 x 10^-6 M by spectrophotometry; assay type: ADME; conditions: buffer

Structure (SMILES) | IC50 [3] | IC50 [4] | IC50 [5] | IC50 [6] | MTD [7] | other results
CC(=O)Nc1ccc(O)cc1 [ACETAMINOPHEN] |  |  |  |  |  | Activity [1]: Toxic
COc1cc([C@@H]2c3cc4c(cc3[C@H](O)[C@H]3COC(=O)[C@H]23)OCO4)cc(OC)c1OC [PODOFILOX] |  |  |  |  |  | IC50 [2]: 0.02 µg/mL (≈ 0.0483 µM)
CCCCCCCCCCCCCCCC(=O)O [PALMITIC ACID] | > 25 µg/mL | > 100 µg/mL | > 100 µg/mL | > 100 µg/mL | 700 µM | 
Oc1cc(Cl)ccc1Oc1ccc(Cl)cc1Cl [TRICLOSAN] |  | 0.015 µg/mL (≈ 0.0518 µM) |  |  |  | 
O=C(O[C@@H]1Cc2c(O)cc(O)cc2O[C@@H]1c1cc(O)c(O)c(O)c1)c1cc(O)c(O)c(O)c1 [EPIGALOCATECHIN GALLATE] |  |  | 0.03 µg/mL (≈ 0.0654 µM) | 0.2 µg/mL (≈ 0.436 µM) |  | 
CCCCCCCCCCCC#CC(=O)O | 2.87 µg/mL (≈ 12.8 µM) | 1.2 µg/mL (≈ 5.35 µM) | 3.5 µg/mL (≈ 15.6 µM) | 5.5 µg/mL (≈ 24.5 µM) | 1.2 µM | Activity [8]: Non-toxic
CCCCCCCCCCCCCCCC#CC(=O)O | 0.34 µg/mL (≈ 1.21 µM) | 0.3 µg/mL (≈ 1.07 µM) | 0.28 µg/mL (≈ 0.998 µM) | 0.8 µg/mL (≈ 2.85 µM) | 1 µM | Activity [8]: Non-toxic; inhibition [9]: Active; IC50 [10]: 6 µg/mL (≈ 21.4 µM); CMC [11]: 50 µg/mL
